Here are results for 3 molecules from publication PMC4734807 (International Journal of Nanomedicine, 2016).

A short description of series [1]: In vitro drug release. The format is physicochemical. Conditions: raw RBG.
The subject of series [2] is various malignant tumors, such as human hepatocellular carcinoma cells (Bel7402) and human cervical carcinoma cells (HeLa). Conditions: e.g. Bel7402, HeLa; cited from earlier work.
Series [3] relates to HepG2 cells. The experiment in a line: Cell apoptosis, Annexin V-FITC/PI flow cytometry. The format is cell-based, human. The conditions noted are these: 24 hours. The method in brief: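 HepG2 cells grown in high-glucose DMEM with 10% FBS and 1% antibiotics at 37°C, 5% CO2. Seeded at 2×10^5 cells/mL and incubated 24 h. Then exposed 24 h to nanoparticle suspension or drug solution at 1.2, 5 and 20 μg/mL RBG-equivalent, with 5-fluorouracil 20 μg/mL as control. Cells washed in cold PBS and stained with Annexin V-FITC/PI in binding buffer, 15 min at room temperature, then read by flow cytometry.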
(In general: Flow cytometry measures light scatter and fluorescence of single cells or particles in a stream.)

In series [4] the test system is HCa-F cells. In words: In vivo therapeutic effect in HCa-F solid tumor-bearing mice. Conditions: for IR (tumor growth inhibition rate) / Number of natural deaths / Tumor weight / Volume growth (incremental tumor volume): 2 mg/kg iv once per day for 7 days; for IR (tumor growth inhibition rate): by tumor weight; for Number of natural deaths: eight mice per group; for Tumor weight / Volume growth (incremental tumor volume): n=8. The procedure, abridged: (§1)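 Male mice, 6 weeks, implanted subcutaneously in the right axilla with washed HCa-F ascites cells (2.0–2.3×10^7 cells/mL, 0.01 mL/g). At a longest tumour diameter of about 14–16 mm, mice randomised to six groups of eight. Dosing 2 mg/kg RBG-equivalent (5-fluorouracil 2 mg/kg) by tail vein, daily for 7 days, in 20% PEG400/saline vehicle. Volume V=a²×b/2 measured before and after dosing. Tumours weighed; IR from mean weights versus vehicle control. Tumour RBG measured in saline homogenates.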

Series [5] can be described thus: LD50. Also noted: species or system mice. The conditions noted are these: male, Kunming, mouse, in vivo, iv.
Series [6] is described as follows: In vivo RBG concentrations in plasma and organs, liver-targeting indexes. Conditions: for AUC: iv. On the set-up: species or system Kunming mice. The procedure, abridged:
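Male Kunming mice, 6 weeks, about 20.9 g, fasted overnight. Single tail-vein dose of 2 mg/kg RBG-equivalent, given as sonicated nanoparticle suspension or as solution, both in 20% PEG400/saline. Ten mice per group sampled at 0.08–24 h: cardiac blood, liver, heart, spleen, lung and kidney. RBG measured by RP-HPLC. AUC0–24 h by trapezoid method. Re is the AUC ratio of formulation to solution; Te is the liver AUC over the non-target organ AUC.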

Series [7] can be described thus: In vivo therapeutic effect in HCa-F solid tumor-bearing mice. The conditions noted are these: male, mouse, tumor, intravenous, 2 mg/kg. The method in brief:
as §1

A value given as a limit tells only on which side of the number the result lay.

Consider `C[C@]12CC[C@H](O)C[C@H]1CC[C@@H]1[C@@H]2CC[C@]2(C)[C@@H](c3ccc(=O)oc3)C[C@H]3O[C@]132` [RBG, Resibufogenin], for which the “Release in the first 2 days” value in series [1] is listed as 98.78%. Besides, the IC50 (commonly the point on the concentration scale where inhibition reaches its midpoint) in series [2] was 1 to 50 nM.

For the molecule `O=c1[nH]cc(F)c(=O)[nH]1` [FS, 5-fluorouracil], in series [3] (20 μg/mL), the “Cell ratio, apoptotic cells” value was 14.2±1.2%; the “Cell ratio, necrotic cells” value was 22.3±1.6%; the “Cell ratio, survival cells” value was found to be 63.5±2.0%. In series [4], the “IR (tumor growth inhibition rate)” value was determined as 37.19%, the “Number of natural deaths” value was found to be 1, the Tumor weight turned out to be 3.26 ± 0.74 g and the “Volume growth (incremental tumor volume)” value was 3.05±0.72 ^* cm^3.

For the molecule `C[C@]12CC[C@H](O)C[C@H]1CC[C@@H]1[C@@H]2CC[C@]2(C)[C@@H](c3ccc(=O)oc3)C[C@H]3O[C@]132` [RS, Resibufogenin], the figures for the “Cell ratio, apoptotic cells” value in series [3] (1.2 μg/mL), in series [3] (5 μg/mL) and in series [3] (20 μg/mL) were 21.8±1.5%, 33.6±1.6 % and 45.4±1.7 %, respectively. The “Cell ratio, necrotic cells” value in series [3] (1.2 μg/mL) is recorded as 1.6±0.8%; in series [3] (5 μg/mL), 0.6±0.5%; in series [3] (20 μg/mL), 0.4±0.4%. Further, the results for the “Cell ratio, survival cells” value in series [3] (1.2 μg/mL), in series [3] (5 μg/mL) and in series [3] (20 μg/mL) were 76.6±2.2%, 65.8±2.7% and 54.2±1.9%, respectively. For the same molecule, in series [5], the 50% lethal dose (LD50) (as a rule, the dose expected to kill half of the subjects tested) amounted to 18.9 mg/kg. Besides, in series [6] (AUC liver / AUC heart), the “Te (targeting efficiency), liver versus heart” value came out at 0.6. Moreover, the “Te (targeting efficiency), liver versus kidney” value in series [6] (AUC liver / AUC kidney) came out at 0.8. In series [6] (AUC liver / AUC lung), the “Te (targeting efficiency), liver versus lung” value stood at 0.8. Also, the “Te (targeting efficiency), liver versus spleen” value in series [6] (AUC liver / AUC spleen) worked out at 1.0. For the same molecule, the “Te (targeting efficiency), overall statement” value in series [6] (liver versus plasma and other organs) was less than 1. Besides, the area under the curve (AUC) (in general, concentration integrated over time) in series [6] (male, Kunming, mouse, heart, 2 mg/kg) was 3700 ± 900 ng·h/mL; in series [6] (male, Kunming, mouse, kidney, 2 mg/kg) it was 2700 ± 1000 ng·h/mL; in series [6] (male, Kunming, mouse, liver, 2 mg/kg), 2100 ± 900 ng·h/mL; in series [6] (male, Kunming, mouse, lung, 2 mg/kg), 2500 ± 800 ng·h/mL; in series [6] (male, Kunming, mouse, plasma, 2 mg/kg), 18600 ± 2100 ng·h/mL; in series [6] (male, Kunming, mouse, spleen, 2 mg/kg), 2200 ± 600 ng·h/mL. Besides, the Kp (in general, the ratio of the level in a tissue or fluid to that in plasma or blood) in series [6] (male, Kunming, mouse, liver/plasma, intravenous, 2 mg/kg) came out at 0.1. Moreover, in series [6] (mice, iv 2 mg/kg RBG), the “Retention (slow release) time of RBG in liver” value worked out at 1 h. The same molecule gave a concentration at 7 days in series [7] of 50 ± 20 ng/g. Further, the “IR (tumor growth inhibition rate)” value in series [4] was 31.60%. Also, the “Number of natural deaths” value in series [4] is reported as 2. The Tumor weight in series [4] is 3.55 ± 0.71 g. Further, the “Volume growth (incremental tumor volume)” value in series [4] is 3.16±0.78 cm^3. The MRBG in tumor in series [4] (after 7 days of administration, n=6) came out at 0.19 ± 0.08 µg.
